Shown are actives, neighbours in structure and some others; about 3.5% of the full set was active somewhere.
RGS4 act: RGS4 potentiation or activation. HEK293 M3R/inducible RGS4, carbachol calcium flux Fluo4; hits give low values. B-score at 10 µM. 310,000 compounds, 0.92% hits. AID 463111;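 active = B-score of the integrated calcium signal more than 4 SD below the library mean, with starting fluorescence not abnormally high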;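 also: negative B-score means reduced calcium response which marks RGS4 activation or potentiation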
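test system = M3R-expressing HEK293 line, RGS4 induced by doxycycline | probe or stimulus = carbachol at ECmax as muscarinic agonist stimulus | timing = dye loading 30 min 37 °C, buffer rest 30 min RT | signal = calcium dye Fluo4 fluorescence | evaluation = B score from integrated fluorescence ratio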
MrgX1 ag: agonists of human MrgX1 receptor; Q96LB2; MrgX1-HEK293 cells, Fluo-4 calcium fluorescence, agonist mode; hits give high values; B-score at 10 µM; 310,000 compounds, 0.44% hits; AID 588627;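 active = calcium response B-score plate-corrected fluorescence ratio at least 3 library SD, with starting fluorescence B-score inside 5 SD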
Target sequence (Q96LB2 whole entry, looked up): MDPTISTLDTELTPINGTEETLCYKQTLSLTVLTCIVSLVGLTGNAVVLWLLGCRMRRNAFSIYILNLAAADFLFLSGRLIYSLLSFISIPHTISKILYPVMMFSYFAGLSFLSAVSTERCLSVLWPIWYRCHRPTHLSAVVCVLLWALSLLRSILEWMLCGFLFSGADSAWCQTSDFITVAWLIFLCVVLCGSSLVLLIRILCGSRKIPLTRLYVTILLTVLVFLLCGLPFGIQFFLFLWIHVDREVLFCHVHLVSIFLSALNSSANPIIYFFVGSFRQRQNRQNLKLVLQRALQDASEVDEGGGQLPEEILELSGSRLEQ
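Test system: Stable human MrgX1 HEK293 cell line | Schedule: Overnight plating before 1 h dye loading | Read-out basis: Baseline-normalised fluorescence change ratio, B-scored | Detection: Kinetic calcium dye fluorescence, Fluo-4 NW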
RGS4 inh: inhibitors of human RGS4; B-score at 10 µM; AID 463165; HEK293 M3R/RGS4 inducible, Fluo-4 calcium flux; hits give high values; triggered by carbachol at its EC20; P49798; 310,000 compounds, 0.45% hits;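 active = B-score, a plate-corrected calcium signal, over three deviations above library mean, with baseline fluorescence within five deviations of library mean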;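 also: RGS4 expression induced by doxycycline in cells with stable M3 receptor; B-score is computed from the integrated fluorescence ratio over baseline after carbachol; higher B-score means a larger calcium signal and so more RGS4 inhibition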
Target sequence (P49798 whole entry, looked up): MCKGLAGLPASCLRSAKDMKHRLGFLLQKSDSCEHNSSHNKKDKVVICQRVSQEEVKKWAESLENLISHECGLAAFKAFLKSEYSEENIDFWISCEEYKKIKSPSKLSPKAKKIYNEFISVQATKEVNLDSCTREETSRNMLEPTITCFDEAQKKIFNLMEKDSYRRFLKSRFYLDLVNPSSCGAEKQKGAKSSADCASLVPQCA
MrgX1 antag: antagonists of human MrgX1 receptor | MRGX1-HEK293 calcium flux, Fluo-4, BAM8-22 antagonism; hits give low values | Q96LB2 | AID 588676 | B-score at 10 µM | 310,000 compounds, 1.3% hits;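 active = calcium-response B-score plate-corrected more than 3 library SD below zero, starting fluorescence within 5 deviations, no agonist response on first addition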;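 also: peak minus trough fluorescence over baseline after final BAM8-22 challenge near maximal dose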
MrgX1 allo act: human MrgX1 positive allosteric modulation, primary screen. MrgX1-HEK293, Fluo-4 calcium flux, FDSS; hits give high values. B-score at 10 µM. 310,000 compounds, 0.63% hits. AID 588675;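 active = plate-corrected calcium response at least 3 library SD above typical, normal starting fluorescence, not activating the receptor alone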;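 also: compound read alongside a low EC10 to EC30 dose of BAM8-22 agonist; peak minus trough fluorescence over baseline measured at the second addition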
* marks the source's active call; other numbers are inactive results; i = inactive; x = no result given.

SMILES | RGS4 act | MrgX1 ag | RGS4 inh | MrgX1 antag | MrgX1 allo act
Cc1ccc(N(CC(=O)NC2CCCCC2)C(=O)CCC(=O)Nc2nccs2)cc1 | i | i | i | i | i
CCOC(=O)c1ccccc1NC(=O)N1CCn2c(C)ccc2C1CC (centres undefined) | i | i | i | i | i
COc1cc(/C=C/C(=O)OC(C)C(=O)NC2CCCCC2C)cc(Cl)c1OC (centres undefined) | i | i | i | i | i
COc1ccc(NS(=O)(=O)c2ccc(O)c(NC(=O)c3ccc(S(=O)(=O)N4CCCCCC4)cc3)c2)cc1 | -7.8* | i | i | i | i
N#C/C(=C\c1ccc[nH]1)Sc1nc2ccccc2s1 | i | i | i | i | i
CCOC(=O)c1ccc(-n2c(C)nc3ccc(Br)cc3c2=O)cc1 | i | i | i | i | i
CC(C)CNC(=O)COC(=O)c1ccc2c(c1)C(=O)N(Cc1ccco1)C2=O | i | i | i | i | i
Cc1ccc(CC2SC(N=C(N)N)=NC2=O)cc1 (centres undefined) | i | i | i | i | i
COc1ccc([C@@H]2CC=C(C(=O)O)[C@H](c3ccccc3F)N2S(=O)(=O)c2ccc(C)cc2)cc1OC | x | i | x | i | i
O=C(CSc1nnc(CNc2ccc(F)cc2)n1Cc1ccccc1)NCc1ccccc1 | i | i | i | -6.4* | i
Cc1ccc(C(=O)CCS(=O)(=O)c2ccc(Br)cc2)cc1 | i | i | i | i | i
COc1ccccc1N=Nc1c(C)n[nH]c1C | i | i | i | i | i
COc1ccc(S(=O)(=O)Cc2ccc(C(=O)NCCc3cc(OC)ccc3OC)o2)cc1 | i | i | i | i | 7.5*
Cc1ccc(C(=O)OCC(=O)Nc2sc3c(c2C#N)CCCCC3)cc1NC(=O)c1ccco1 | i | i | i | i | i
COc1ccc(/C=N/NC(=O)CN(Cc2ccccc2)S(=O)(=O)c2ccc3c(c2)OCCO3)cc1 | i | i | i | -6.2* | i
O=C(NC(=S)Nc1ccccc1N1CCCCC1)c1ccc(F)cc1Cl | -7* | i | i | i | i
O=C(Nc1cc(Cl)ccc1O)c1snnc1-c1ccccc1 | i | i | i | i | i
Cn1c(=O)c2c(nc(CN3CCN(C(c4ccccc4)c4ccccc4)CC3)n2CCCO)n(C)c1=O | i | i | i | i | i
CSCCC(NC(=O)c1ccco1)C(=O)OCc1cc([N+](=O)[O-])cc2c1OCOC2 (centres undefined) | i | 28* | i | i | i
O=[N+]([O-])c1cc([N+](=O)[O-])c(Oc2cccc(Cl)c2Cl)cc1NN1CCCCC1 | -8.2* | i | i | i | i
CCN1CCCC1CNC(=O)CCNC(=O)c1cc(OC)c(OC)c(OC)c1 (centres undefined) | i | i | i | -6.5* | i
O=C(NCC(c1ccco1)N1CCCC1)c1ccccc1Sc1ccc(C(F)(F)F)cc1[N+](=O)[O-] (centres undefined) | -9* | i | i | i | i
CC(C)CNC(=O)/C(C#N)=C1\N=C(NC(=O)c2ccco2)c2ccccc21 | i | i | i | -4.8* | i
CCN(CC)c1ccc(/C=C2/C(=O)ON=C2C)cc1 | i | 57* | i | i | i
Cc1ccc(-c2nc3sc4c(c3c(=O)n2N)CCCC4)cc1 | i | i | i | i | 13*
SMILES | RGS4 act | MrgX1 ag | RGS4 inh | MrgX1 antag | MrgX1 allo act
Cc1nnc(N2C(=O)C(=O)/C(=C(\O)c3ccc4c(c3)CC(C)O4)C2c2ccccc2)s1 (centres undefined) | i | i | i | i | i
COc1cc([N+](=O)[O-])ccc1NC(=O)CN1CCN(C(=O)c2ccco2)CC1 | i | i | i | -4.7* | i
Cc1ccc(Cl)cc1N1CCN(C(=O)CSc2nnc3n2C(C)(C)Cc2ccccc2-3)CC1 | -7* | i | i | -9.5* | i
CCCCOc1ccc(C(=O)CCN2CCOCC2)cc1 | i | i | i | i | i
O=C(Cc1ccc2ccccc2c1)Nc1ccccc1Br | i | i | i | i | i
CS(=O)(=O)c1nc(-c2ccco2)cc(C(F)(F)F)n1 | -7* | i | i | i | i
O=C(CN1CCCCCC1)N1c2ccccc2C=Cc2ccccc21 | -7.6* | i | i | i | i
C=CCn1c(SCC(=O)c2[nH]c(C)c(C(=O)OCC)c2C)nc2scc(-c3ccc(OC)cc3)c2c1=O | i | x | i | x | x
O=C(O)c1ccc(N/N=C/C2=C(N3CCOCC3)C(=C\c3ccccc3)/CC2)cc1 | i | 34* | i | i | i
C/C(=C\C(=O)c1ccc(Br)cc1)Nc1cccc(Cl)c1 | -8.1* | i | i | i | i
CC(=O)OCCn1c2nc(=O)[nH]c(=O)c-2nc2cc(C)c(C)cc21 | -7.7* | i | i | i | i
O=C1C(SCCO)=C(SCCO)C(=O)c2ccccc21 | x | i | x | -13* | i
CCCCN(C(=O)CCNC(=O)NC12CC3CC(CC(C3)C1)C2)c1c(N)n(CCC)c(=O)[nH]c1=O | i | i | i | i | i
C#CCOCCOCCOCCNc1nc(N2CCN(C(=O)CCCCCCCCCCNC(=O)[C@H](CCCCN)n3cc(CCO)nn3)CC2)nc(N2CCN(C(=O)CCCCCCCCCCNC(=O)[C@H](CCCCN)n3cc(C[C@@H](C)CC)nn3)CC2)n1 | x | 83* | x | i | i
CCOc1c(OC)ccc2c3c(c(=O)oc12)CCCC3 | i | i | i | i | i
BrC(/C=C\c1ccccc1)=N/Nc1nc(N2CCOCC2)nc(N2CCOCC2)n1 | i | i | i | -8* | i
O=C(COC(=O)c1cc([N+](=O)[O-])ccc1N1CCOCC1)Nc1ccc(Cl)cc1 | i | i | i | -8.3* | i
O=C(Nc1cccnc1)Nc1cccc([N+](=O)[O-])c1 | i | i | i | -5.2* | i
O=C(Nc1ccc(-c2cn3c(n2)SCC3)cc1)c1ccco1 | i | i | i | i | i
CCn1c(-c2ccccc2Cl)nn(CC(=O)NCCc2ccccc2)c1=S | i | i | i | i | 12*
